Test results taken from ChEMBL document CHEMBL1144562, “Synthesis of a new class of 2-anilino substituted nicotinyl arylsulfonylhydrazides as potential anticancer and antibacterial agents” (2007).
In brackets after ≈: the same amount, converted by molar mass.

Assays:
Assay type in all cases: functional
[1] = system: RPMI-8226; assay: Antitumor activity against RPMI-8226 cells; settings: Homo sapiens; for TGI: read-out: Log TGI (converted)
[2] = system: SK-MEL-2; assay: Antitumor activity against SK-MEL-2 cells; settings: Homo sapiens; for TGI: read-out: Log TGI (converted)
[3] = system: SK-MEL-28; assay: Antitumor activity against SK-MEL-28 cells; settings: Homo sapiens; for TGI: read-out: Log TGI (converted)
[4] = system: UACC-62; assay: Antitumor activity against UACC62 cells; settings: Homo sapiens; for TGI: read-out: Log TGI (converted)
How it was run: (§1)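 Tested in the NCI 60-human-tumour-cell-line panel at five concentrations, in 10-fold dilutions from 10^-4 to 10^-8 M. Three parameters were taken from the dose-response data, each as log10 of the molar concentration: GI50 (50% net growth inhibition), TGI (total growth inhibition) and LC50 (50% net cell death).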

[5] = system: OVCAR-3; assay: Antitumor activity against OVCAR-3 cells; settings: Homo sapiens; for CC50: read-out: Log LC50 (the source's name) (converted); for TGI: read-out: Log TGI (converted)
[6] = system: OVCAR-4; assay: Antitumor activity against OVCAR4 cells; settings: Homo sapiens; for TGI: read-out: Log TGI (converted)
[7] = system: OVCAR-5; assay: Antitumor activity against OVCAR5 cells; settings: Homo sapiens; for CC50: read-out: Log LC50 (the source's name) (converted); for TGI: read-out: Log TGI (converted)
[8] = system: SN12C; assay: Antitumor activity against SN12C cells; settings: Homo sapiens; for TGI: read-out: Log TGI (converted); how it was run: as §1
[9] = system: TK-10; assay: Antitumor activity against TK10 cells; settings: Homo sapiens; for TGI: read-out: Log TGI (converted); how it was run: as §1
[10] = system: UO-31; assay: Antitumor activity against UO31 cells; settings: Homo sapiens; for TGI: read-out: Log TGI (converted); how it was run: as §1
[11] = system: PC-3; assay: Antitumor activity against PC3 cells; settings: Homo sapiens; for TGI: read-out: Log TGI (converted)
[12] = system: NCI/ADR-RES; assay: Antitumor activity against NCI/ADR-RES cells; settings: Homo sapiens; for TGI: read-out: Log TGI (converted)
[13] = system: BT-549; assay: Antitumor activity against BT549 cells; settings: Homo sapiens; for TGI: read-out: Log TGI (converted)
[14] = system: T47D; assay: Antitumor activity against T47D cells; settings: Homo sapiens; for CC50: read-out: Log LC50 (the source's name) (converted); for TGI: read-out: Log TGI (converted); how it was run: as §1
[15] = system: Escherichia coli; assay: Antibacterial activity against Escherichia coli MTCC 448 after 18 hrs; settings: MTCC 448, 18 h
How it was run: (§2)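 Disc diffusion (Kirby–Bauer) on Mueller-Hinton agar inoculated with fresh bacteria at 1-5 × 10^4 cfu mL-1. Compounds were dissolved in DMF at a range of concentrations, and discs were placed in triplicate. Plates were incubated at 30 °C for 18 h. MIC was taken as the lowest concentration giving no visible bacterial growth on the plate.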

[16] = system: Staphylococcus epidermidis; assay: Antibacterial activity against Staphylococcus epidermidis MTCC 435 after 18 hrs; settings: MTCC 435, 18 h; how it was run: as §2
[17] = system: HOP-92; assay: Antitumor activity against HOP92 cells; settings: Homo sapiens; for CC50: read-out: Log LC50 (the source's name) (converted); for TGI: read-out: Log TGI (converted)
[18] = system: NCI-H226; assay: Antitumor activity against NCI-H226 cells; settings: Homo sapiens; for CC50: read-out: Log LC50 (the source's name) (converted); for TGI: read-out: Log TGI (converted)
[19] = system: NCI-H23; assay: Antitumor activity against NCI-H23 cells; settings: Homo sapiens; for TGI: read-out: Log TGI (converted)
[20] = system: NCI-H460; assay: Antitumor activity against NCI-H460 cells; settings: Homo sapiens; for TGI: read-out: Log TGI (converted)
[21] = system: SW-620; assay: Antitumor activity against SW620 cells; settings: Homo sapiens; for CC50: read-out: Log LC50 (the source's name) (converted); for TGI: read-out: Log TGI (converted); how it was run: as §1
[22] = system: SF-539; assay: Antitumor activity against SF539 cells; settings: Homo sapiens; for TGI: read-out: Log TGI (converted)
[23] = system: IGROV-1; assay: Antitumor activity against IGROV1 cells; settings: Homo sapiens
[24] = system: NCI-H522; assay: Antitumor activity against NCI-H522 cells; settings: Homo sapiens
[25] = read-out: Log LC50 (the source's name) (converted)

## O=C(NNS(=O)(=O)c1ccc(Cl)cc1Cl)c1cccnc1Nc1ccc(Cl)cc1
[1]
  GI50: 17.8 µM
  LC50: > 100 µM
  TGI: 53.7 µM
[2]
  GI50: 18.6 µM
  LC50: 97.7 µM
  TGI: 42.7 µM
[3]
  GI50: 35.5 µM
  LC50: > 100 µM
  TGI: > 100 µM
[4]
  GI50: 21.9 µM
  LC50: > 100 µM
  TGI: 75.9 µM
[5]
  GI50: 20.4 µM
  CC50: > 100 µM
  TGI: > 100 µM
[6]
  GI50: 28.8 µM
  LC50 (lethal concentration, 50%): > 100 µM
  TGI: > 100 µM
[7]
  GI50: 26.3 µM
  CC50: > 100 µM
  TGI: 77.6 µM
[8]
  GI50: 31.6 µM
  LC50: > 100 µM
  TGI: > 100 µM
[9]
  GI50: 28.8 µM
  LC50: > 100 µM
  TGI: 85.1 µM
[10]
  GI50: 37.2 µM
  LC50 (50% net cell death): > 100 µM
  TGI: > 100 µM
[11]
  GI50: 23.4 µM
  LC50: > 100 µM
  TGI: 81.3 µM
[12]
  GI50: 23.4 µM
  LC50: > 100 µM
  TGI: 75.9 µM
[13]
  GI50: 16.6 µM
  LC50: 72.4 µM
  TGI: 34.7 µM
[14]
  GI50: 10.7 µM
  CC50: > 100 µM
  TGI: 51.3 µM
[15]
  MIC: 20 mg/L (≈ 42.4 µM)
[16]
  MIC: 17 mg/L (≈ 36 µM)
[17]
  GI50: 14.8 µM
  CC50: > 100 µM
  TGI: 40.7 µM
[18]
  GI50: 24 µM
  CC50: > 100 µM
  TGI: 58.9 µM
[19]
  GI50: 17.4 µM
  LC50: > 100 µM
  TGI: 42.7 µM
[20]
  GI50: 35.5 µM
  LC50: > 100 µM
  TGI: 100 µM
[21]
  GI50: 28.2 µM
  CC50: > 100 µM
  TGI: > 100 µM
[22]
  GI50: 19.1 µM
  LC50: > 100 µM
  TGI: 44.7 µM

## O=C(NNS(=O)(=O)c1ccc(F)cc1)c1cccnc1Nc1ccc(Cl)cc1Cl
[2]
  GI50: 42.7 µM
  LC50: > 100 µM
  TGI: > 100 µM
[3]
  GI50: 89.1 µM
  LC50: > 100 µM
  TGI: > 100 µM
[4]
  GI50: 45.7 µM
  LC50: > 100 µM
  TGI: > 100 µM
[5]
  GI50: 29.5 µM
  CC50: > 100 µM
  TGI: 95.5 µM
[6]
  GI50: 38 µM
  LC50 (lethal concentration, 50%): > 100 µM
  TGI: > 100 µM
[7]
  GI50: 52.5 µM
  CC50: > 100 µM
  TGI: > 100 µM
[8]
  GI50: 17.8 µM
  LC50: 57.5 µM
  TGI: 31.6 µM
[9]
  GI50: 33.9 µM
  LC50: > 100 µM
  TGI: > 100 µM
[11]
  GI50: 14.8 µM
  LC50: 69.2 µM
  TGI: 32.4 µM
[12]
  GI50: 39.8 µM
  LC50: > 100 µM
  TGI: > 100 µM
[13]
  GI50: 36.3 µM
  LC50: > 100 µM
  TGI: 100 µM
[14]
  GI50: 18.6 µM
  CC50: > 100 µM
  TGI: > 97.7 µM
[15]
  MIC: 15 mg/L (≈ 32.9 µM)
[16]
  MIC: 21 mg/L (≈ 46.1 µM)
[17]
  GI50: 15.5 µM
  CC50: 85.1 µM
  TGI: 36.3 µM
[18]
  GI50: 29.5 µM
  CC50: > 100 µM
  TGI: 97.7 µM
[19]
  GI50: 36.3 µM
  LC50: > 100 µM
  TGI: > 100 µM
[20]
  GI50: 31.6 µM
  LC50: > 100 µM
  TGI: > 100 µM
[21]
  GI50: 28.8 µM
  CC50: > 100 µM
  TGI: > 100 µM
[22]
  GI50: 26.3 µM
  LC50: > 100 µM
  TGI: 74.1 µM

## CC(=O)Nc1ccc(S(=O)(=O)NNC(=O)c2cccnc2Nc2ccc(Cl)cc2)cc1
[1]
  GI50: 28.8 µM
  LC50: > 100 µM
  TGI: > 100 µM
[3]
  GI50: 23.4 µM
  LC50: > 100 µM
  TGI: > 100 µM
[4]
  GI50: 8.91 µM
  LC50: > 100 µM
  TGI: > 100 µM
[23]
  GI50: 27.5 µM
[23]; [25]
  CC50: > 100 µM
[23]; read-out: Log TGI (converted)
  TGI: > 100 µM
[5]
  GI50: 3.72 µM
  CC50: > 100 µM
  TGI: > 100 µM
[6]
  GI50: 44.7 µM
  LC50 (lethal concentration, 50%): > 100 µM
  TGI: > 100 µM
[8]
  GI50: 58.9 µM
  LC50: > 100 µM
  TGI: > 100 µM
[9]
  GI50: 25.1 µM
  LC50: > 100 µM
  TGI: > 100 µM
[10]
  GI50: 91.2 µM
  LC50 (50% net cell death): > 100 µM
  TGI: > 100 µM
[11]
  GI50: 29.5 µM
  LC50: > 100 µM
  TGI: > 100 µM
[13]
  GI50: 25.1 µM
  LC50: > 100 µM
  TGI: > 100 µM
[14]
  GI50: 6.31 µM
  CC50: > 100 µM
  TGI: > 100 µM
[15]
  MIC: 18 mg/L (≈ 39.1 µM)
[16]
  MIC: 22 mg/L (≈ 47.8 µM)
[17]
  GI50: > 100 µM
  CC50: > 100 µM
  TGI: > 100 µM
[18]
  GI50: 42.7 µM
  CC50: > 100 µM
  TGI: > 100 µM
[20]
  GI50: 4.68 µM
  LC50: > 100 µM
  TGI: > 100 µM
[24]
  GI50: 6.46 µM
[24]; [25]
  CC50: > 100 µM
[24]; read-out: Log TGI (converted)
  TGI: > 100 µM
[21]
  GI50: 7.59 µM
  CC50: > 100 µM
  TGI: > 100 µM
[22]
  GI50: 15.5 µM
  LC50: > 100 µM
  TGI: 75.9 µM
